Drawing on ChEMBL document CHEMBL1137143, “Synthesis of C8-linked pyrrolo[2,1-c][1,4]benzodiazepine-acridone/acridine hybrids as potential DNA-binding agents” (Bioorg Med Chem Lett, 2004), this text covers ΔTm and CC50 for five compounds.

Structures are written as SMILES.

The term ΔTm denotes the shift of the melting midpoint relative to a reference.

Assay [1] relates to Nucleic Acid. Put plainly: (§1) DNA-binding ability was determined by thermal denaturation method using calf thymus (CT) DNA; expressed as Delta Tm after 0 hr. It is filed as functional. Particulars: Bos taurus. The method, boiled down:
(§2)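 Thermal melting of CT-DNA, 100 µM, with ligand at 20 µM (1:5 PBD:DNA molar ratio) in 10 mM sodium phosphate + 1 mM EDTA, pH 7.00; incubated at 37 °C for 0 h or 18 h before melting. ΔTm taken relative to DNA alone, whose Tm is a mean of 10 separate determinations.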

The subject of assay [2] is Nucleic Acid. In words: (§3) DNA-binding ability was determined by thermal denaturation method using calf thymus (CT) DNA; expressed as Delta Tm after 18 hr. Conditions: Bos taurus. It is filed as functional. In a few lines: as §2
The species entered for assay [3] is Bos taurus. The description is as §3. The class given is functional, organism-based. The method, boiled down:
as §2

For assay [4], the species on record is Bos taurus. Described as §1. It is filed as functional, organism-based. The method, boiled down:
as §2

The subject of another assay is UACC-62. In words: In vitro cytotoxicity was determined against UACC-62 cell line. It is filed as functional. Particulars: Homo sapiens, read-out: LC50 (the source's name).
The test system of another assay is M14. Put plainly: In vitro cytotoxicity was determined against M14 cell line. It is filed as functional. Conditions: Homo sapiens, read-out: LC50 (the source's name).
In the next assay the test system is A498. In words: In vitro cytotoxicity was determined against A498 cell line. It is filed as functional. Conditions: Homo sapiens, read-out: LC50 (the source's name).
In the next assay the test system is NCI-H23. Put plainly: In vitro cytotoxicity was determined against NCI-H23 cell line. The class given is functional. Conditions: Homo sapiens, read-out: LC50 (the source's name).

With `COc1cc2c(cc1OCCCNC(=O)c1cccc3cc4ccccc4nc13)N=C[C@@H]1CCCN1C2=O`, the ΔTm with Nucleic Acid [1] came out at 5.9 °C; in the assay on Nucleic Acid [2], 7.7 °C.

With `COc1cc2c(cc1OCCNC(=O)c1cccc3c(O)c4ccccc4nc13)N=C[C@@H]1CCCN1C2=O`, the ΔTm worked out at 4.7 °C in the assay on Nucleic Acid [1], 5.7 °C in the assay on Nucleic Acid [2], 5.7 °C in the assay listed under Bos taurus [3] and 4.7 °C in the assay filed under Bos taurus [4].

On to `COc1cc2c(cc1OCCNC(=O)c1cccc3cc4ccccc4nc13)N=C[C@@H]1CCCN1C2=O`, for which the ΔTm with Nucleic Acid [1] amounted to 3.1 °C; in the assay with Nucleic Acid [2] it was 5 °C.

`COc1cc2c(cc1O)N=C[C@@H]1CCCN1C2=O`: the ΔTm is 0.4 °C with Nucleic Acid [1] and 0.7 °C in the assay with Nucleic Acid [2].

`COc1cc2c(cc1OCCCNC(=O)c1cccc3c(O)c4ccccc4nc13)N=C[C@@H]1CCCN1C2=O`: the CC50 is under 10 nM in the assay on UACC-62, under 10 nM in the assay with M14, 50 nM in the assay on A498 and 70 nM in the assay on NCI-H23. Also, the results for the ΔTm with Nucleic Acid [1] and in the assay with Nucleic Acid [2] were 11 °C and 12.5 °C, respectively.
